Data on 37 sequences can be found in the array DNA melting data of Ke et al. (doi:10.1101/2024.01.08.574731).

Data set [1] is described as follows: melting temperature; fluorescence melt of hairpins on a sequencing array, two-state fit, raised by 9.35 °C to match UV melts. To be noted: sodium 0.088 M. The gist of the method:
(§1)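 To match UV melts, fitted temperatures were raised by 9.35 °C. These fits were bootstrapped two-state models that gave melting temperature and folding enthalpy, combined by inverse variance over four replicates. The input was normalised Cy3 fluorescence of library hairpins with annealed Cy3 and quencher oligos on a sequenced MiSeq flow cell, imaged in 50 mM Na-HEPES pH 8.0, 25 mM NaCl in 2.5 °C steps up to 60 °C.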

A short description of data set [2]: folding enthalpy; higher = less favourable; fluorescence melt of hairpins on a sequencing array, two-state fit. The note with it: sodium 0.088 M. In a few lines: as §1

On to GGAGAGCGAAAGCTTTCC (((.(((....))).))), for which the Tm in data set [1] came to 53.6 °C. Moreover, the folding enthalpy in data set [2] is -31.6 kcal/mol.

With GGAGAGGAAACTCTCC ((((((....)))))), the Tm in data set [1] stood at 56.9 °C. In data set [2], the folding enthalpy is -35.1 kcal/mol.

Consider GGAGAGGGAAACCTCTTC (.(((((....))))).), for which the Tm in data set [1] came out at 45.8 °C. Moreover, the folding enthalpy in data set [2] is -21.5 kcal/mol.

Turning to GGAGATCGAAAGATTTCC (((.(((....))).))), in data set [1], the Tm amounted to 46.5 °C. Also, in data set [2], the folding enthalpy is -33 kcal/mol.

Consider GGAGATTCGAAAGAATCC (((..(((....)))))), for which the Tm in data set [1] is 38.7 °C. Moreover, the folding enthalpy in data set [2] is -13.3 kcal/mol.

Take GGAGCAGGAAACTGCTCC (((((((....))))))): in data set [1], the Tm was 69.1 °C. Moreover, the folding enthalpy in data set [2] was -33.4 kcal/mol.

Regarding GGAGCCGAAAGGCCATCC ((((((....)))..))), the Tm in data set [1] was 31.6 °C. Besides, the folding enthalpy in data set [2] was -8.68 kcal/mol.

Consider GGAGCCGAAAGGCCTTCC ((((((....)))..))), for which the Tm in data set [1] is 46.2 °C. Moreover, the folding enthalpy in data set [2] was -15.4 kcal/mol.

With GGAGCCGAAAGGCGGTCC ((((((....)))..))), the Tm in data set [1] turned out to be 48.1 °C. In addition, the folding enthalpy in data set [2] is -9.55 kcal/mol.

Turning to GGAGCCGCGAAAGCGTCC (((..(((....)))))), the Tm in data set [1] came to 30.7 °C. In data set [2], the folding enthalpy is -10.9 kcal/mol.

Regarding GGAGCGGGAAACCGTTCC (((.(((....))).))), in data set [1], the Tm turned out to be 54.9 °C. Further, the folding enthalpy in data set [2] is -38.4 kcal/mol.

On to GGAGCGGGAAACTGCTCC (((((.(....).))))), for which the Tm in data set [1] is 60.9 °C. Also, the folding enthalpy in data set [2] is -45 kcal/mol.

Consider GGAGCTCGAAAGAGGTCC (((.(((....))).))), for which the Tm in data set [1] was 65.9 °C. The folding enthalpy in data set [2] is -37.8 kcal/mol.

Take GGAGCTGGAAACGGTTCC (((.(.(....).).))): in data set [1], the Tm was 37.6 °C. Moreover, the folding enthalpy in data set [2] is -17.5 kcal/mol.

For the sequence GGAGGACCGAAAGGTTCC (((..(((....)))))), the Tm in data set [1] came to 42.9 °C. Besides, in data set [2], the folding enthalpy was -12.6 kcal/mol.

Take GGAGGAGCGAAAGCTTCC (((..(((....)))))): the Tm in data set [1] was 38.6 °C. In addition, the folding enthalpy in data set [2] is -13.4 kcal/mol.

Regarding GGAGGCGAAAGCCCATCC ((((((....)))..))), the Tm in data set [1] was 31.3 °C. For the same sequence, the folding enthalpy in data set [2] was -9.1 kcal/mol.

As to GGAGGCGAAAGCCCGTCC ((((((....)))..))), the Tm in data set [1] amounted to 39.7 °C. For the same sequence, the folding enthalpy in data set [2] is -8.99 kcal/mol.

On to GGAGGCGAAAGCCGCTCC ((((((....)))..))), for which the Tm in data set [1] came to 49.2 °C. For the same sequence, the folding enthalpy in data set [2] was -9.69 kcal/mol.

Regarding GGAGGCGAAAGCCTTTCC ((((((....)))..))), in data set [1], the Tm amounted to 32.4 °C. In data set [2], the folding enthalpy is -10.3 kcal/mol.

GGAGGCGCGAAAGCGTCC (((..(((....)))))): in data set [1], the Tm amounted to 47 °C. Moreover, the folding enthalpy in data set [2] is -8.65 kcal/mol.

As for GGAGGGCCGAAAGGCTCC (((..(((....)))))), the Tm in data set [1] was 39.4 °C. In data set [2], the folding enthalpy was -9.45 kcal/mol.

With GGAGGGGAAACCCTCC ((((((....)))))), the Tm in data set [1] amounted to 62.8 °C. The folding enthalpy in data set [2] was -30.9 kcal/mol.

Turning to GGAGGTACGAAAGTATCC (((..(((....)))))), the Tm in data set [1] came to 32.9 °C. In addition, the folding enthalpy in data set [2] is -13 kcal/mol.

Consider GGAGGTTCGAAAGAATCC (((..(((....)))))), for which the Tm in data set [1] was found to be 28.9 °C. Besides, in data set [2], the folding enthalpy is -14.4 kcal/mol.

As to GGAGTAGGAAACCACTCC (((((.(....).))))), the Tm in data set [1] was 42.6 °C. Further, in data set [2], the folding enthalpy was -28.3 kcal/mol.

Turning to GGAGTAGGAAACTACCCC ((.((((....)))).)), in data set [1], the Tm is 35.1 °C. In data set [2], the folding enthalpy was -24.4 kcal/mol.

For the sequence GGAGTCCCGAAAGGGTCC (((..(((....)))))), the Tm in data set [1] was 34 °C. The folding enthalpy in data set [2] is -12.4 kcal/mol.

On to GGAGTCGAAAGACACTCC ((((((....)))..))), for which the Tm in data set [1] worked out at 37.5 °C. In data set [2], the folding enthalpy was -16 kcal/mol.

On to GGAGTCGAAAGACCTCC ((((((....))).))), for which the Tm in data set [1] is 50 °C. Moreover, in data set [2], the folding enthalpy was -24.5 kcal/mol.

Take GGAGTCGAAAGACCTTCC ((((((....)))..))): the Tm in data set [1] was 40.6 °C. For the same sequence, the folding enthalpy in data set [2] is -22.5 kcal/mol.

For the sequence GGAGTCGAAAGACTATCC ((((((....)))..))), in data set [1], the Tm was 32.9 °C. Further, the folding enthalpy in data set [2] is -13.8 kcal/mol.

GGAGTCGAAAGACTTCC ((((((....))).))): in data set [1], the Tm amounted to 48.7 °C. Further, the folding enthalpy in data set [2] is -21.2 kcal/mol.

Consider GGAGTCGAAAGACTTTCC ((((((....)))..))), for which, in data set [1], the Tm came to 34 °C. For the same sequence, the folding enthalpy in data set [2] was -11.1 kcal/mol.

Consider GGAGTGAAAACTCC (((((....))))), for which the Tm in data set [1] is 54.8 °C. The folding enthalpy in data set [2] was -27.2 kcal/mol.

On to GGAGTGCCGAAAGGCTCC (((..(((....)))))), for which the Tm in data set [1] came out at 41.9 °C. The folding enthalpy in data set [2] is -12.2 kcal/mol.

Turning to GGAGTGCGAAAGCATCC (((.(((....)))))), the Tm in data set [1] came out at 48.2 °C. In addition, in data set [2], the folding enthalpy was -17.1 kcal/mol.
